Experimental data as given in ChEMBL document CHEMBL5724801, “EUbOPEN Chemogenomics Library - Multiplex” (2024).
Several values for one entry are separate records, joined by “and”; a condition that tells them apart may be missing. Identical values can stand only once.

Tested on: Fibroblast
Assay: Multiplex assay against human fibroblast
Assay type: toxicity, cell-based
In short: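 Cells were classed with CellPathfinder machine-learning gating, first as Hoechst high-intensity objects or normal cells, then (normal cells) as healthy, pyknosed or fragmented nuclei, and finally (pyknosed cells) as mitotic or apoptotic. Staining of live cells at seeding used Hoechst33342, BioTracker Green Microtubule Cytoskeleton Dye, MitoTracker Red and Annexin V Alexa Fluor 680, with imaging on a CQ1 microscope at 37°C and 5% CO2 after compound addition. Tubulin, mitochondrial-mass and membrane-permeability phenotypes are per cents of healthy-nucleus cells.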

[1] = 12 h, 1 µM, compound concentration 1 uM
[2] = 12 h, 10 µM, compound concentration 10 uM
[3] = 24 h, 1 µM, compound concentration 1 uM
[4] = 24 h, 10 µM, compound concentration 10 uM
[5] = 48 h, 1 µM, compound concentration 1 uM
[6] = 48 h, 10 µM, compound concentration 10 uM

Structure (SMILES): Oc1c(CN2CCN(c3ccccn3)CC2)cc(Cl)c2cccnc12
- Population Apoptotic (%) [1]: 73% and 57%
- Population Fragmented Nuclei (%) [1]: 17% and 27%
- Population Healthy Nuclei (%) [1]: 68% and 54%
- Population Hoechst High Intensity Objects (%) [1]: 4% and 5%
- Population Membrane Permeable-Phenotype (%) [1]: 1% and 8%
- Population Mitochondria Different-Phenotype (%) [1]: 0% and 6%
- Population Mitotic Cells (%) [1]: 26% and 42%
- Population Normal (%) [1]: 95% and 94%
- Population Pyknosed Nuclei (%) [1]: 14% and 18%
- Population Tubulin-Different-Phenotype (%) [1]: 27% and 43%
- Total Cell Count [1]: 168 and 152
- Population Apoptotic (%) [2]: 41% and 33%
- Population Fragmented Nuclei (%) [2]: 17% and 25%
- Population Healthy Nuclei (%) [2]: 54% and 58%
- Population Hoechst High Intensity Objects (%) [2]: 5% and 2%
- Population Membrane Permeable-Phenotype (%) [2]: 0% and 2%
- Population Mitochondria Different-Phenotype (%) [2]: 25% and 9%
- Population Mitotic Cells (%) [2]: 58% and 66%
- Population Normal (%) [2]: 94% and 97%
- Population Pyknosed Nuclei (%) [2]: 27% and 16%
- Population Tubulin-Different-Phenotype (%) [2]: 67% and 62%
- Total Cell Count [2]: 130 and 131
- Population Apoptotic (%) [3]: 50% and 45%
- Population Fragmented Nuclei (%) [3]: 19% and 29%
- Population Healthy Nuclei (%) [3]: 67% and 56%
- Population Hoechst High Intensity Objects (%) [3]: 3% and 5%
- Population Membrane Permeable-Phenotype (%) [3]: 0% and 8%
- Population Mitochondria Different-Phenotype (%) [3]: 3% and 7%
- Population Mitotic Cells (%) [3]: 50% and 55%
- Population Normal (%) [3]: 96% and 94%
- Population Pyknosed Nuclei (%) [3]: 13%
- Population Tubulin-Different-Phenotype (%) [3]: 30% and 47%
- Total Cell Count [3]: 174 and 153
- Population Apoptotic (%) [4]: 89% and 56%
- Population Fragmented Nuclei (%) [4]: 26% and 35%
- Population Healthy Nuclei (%) [4]: 46% and 41%
- Population Hoechst High Intensity Objects (%) [4]: 0% and 2%
- Population Membrane Permeable-Phenotype (%) [4]: 1%
- Population Mitochondria Different-Phenotype (%) [4]: 15% and 11%
- Population Normal (%) [4]: 100% and 97%
- Population Pyknosed Nuclei (%) [4]: 27% and 22%
- Population Tubulin-Different-Phenotype (%) [4]: 57% and 68%
- Total Cell Count [4]: 139 and 134
- Population Apoptotic (%) [5]: 54% and 70%
- Population Fragmented Nuclei (%) [5]: 17% and 25%
- Population Healthy Nuclei (%) [5]: 67% and 66%
- Population Hoechst High Intensity Objects (%) [5]: 5% and 0%
- Population Membrane Permeable-Phenotype (%) [5]: 1% and 4%
- Population Mitochondria Different-Phenotype (%) [5]: 1% and 4%
- Population Mitotic Cells (%) [5]: 45% and 30%
- Population Normal (%) [5]: 94% and 99%
- Population Pyknosed Nuclei (%) [5]: 14% and 7%
- Population Tubulin-Different-Phenotype (%) [5]: 35% and 37%
- Total Cell Count [5]: 158 and 137
- Population Apoptotic (%) [6]: 85% and 78%
- Population Fragmented Nuclei (%) [6]: 31% and 34%
- Population Healthy Nuclei (%) [6]: 32% and 41%
- Population Hoechst High Intensity Objects (%) [6]: 2%
- Population Membrane Permeable-Phenotype (%) [6]: 0% and 1%
- Population Mitochondria Different-Phenotype (%) [6]: 9% and 7%
- Population Mitotic Cells (%) [6]: 14% and 21%
- Population Normal (%) [6]: 97%
- Population Pyknosed Nuclei (%) [6]: 35% and 24%
- Population Tubulin-Different-Phenotype (%) [6]: 38% and 65%
- Total Cell Count [6]: 137

Structure (SMILES): Cc1cc(=O)n(C)c2cc(N3C(=O)CC[C@H](NS(=O)(=O)CC(C)C)[C@H]3c3ccc(Cl)cc3)ccc12
- Population Apoptotic (%) [1]: 31% and 38%
- Population Fragmented Nuclei (%) [1]: 16% and 20%
- Population Healthy Nuclei (%) [1]: 56% and 38%
- Population Hoechst High Intensity Objects (%) [1]: 2% and 10%
- Population Membrane Permeable-Phenotype (%) [1]: 0% and 8%
- Population Mitochondria Different-Phenotype (%) [1]: 4%
- Population Mitotic Cells (%) [1]: 68% and 62%
- Population Normal (%) [1]: 97% and 89%
- Population Pyknosed Nuclei (%) [1]: 26% and 40%
- Population Tubulin-Different-Phenotype (%) [1]: 34% and 61%
- Total Cell Count [1]: 135 and 137
- Population Apoptotic (%) [2]: 41% and 18%
- Population Fragmented Nuclei (%) [2]: 11% and 26%
- Population Healthy Nuclei (%) [2]: 40% and 31%
- Population Hoechst High Intensity Objects (%) [2]: 3% and 11%
- Population Membrane Permeable-Phenotype (%) [2]: 1% and 8%
- Population Mitochondria Different-Phenotype (%) [2]: 8%
- Population Mitotic Cells (%) [2]: 58% and 82%
- Population Normal (%) [2]: 96% and 88%
- Population Pyknosed Nuclei (%) [2]: 48% and 42%
- Population Tubulin-Different-Phenotype (%) [2]: 86% and 94%
- Total Cell Count [2]: 149 and 133
- Population Apoptotic (%) [3]: 34% and 50%
- Population Fragmented Nuclei (%) [3]: 18% and 26%
- Population Healthy Nuclei (%) [3]: 62% and 44%
- Population Hoechst High Intensity Objects (%) [3]: 2% and 10%
- Population Mitochondria Different-Phenotype (%) [3]: 4% and 5%
- Population Mitotic Cells (%) [3]: 65% and 50%
- Population Normal (%) [3]: 97% and 89%
- Population Pyknosed Nuclei (%) [3]: 18% and 29%
- Population Tubulin-Different-Phenotype (%) [3]: 24% and 70%
- Total Cell Count [3]: 140 and 128
- Population Apoptotic (%) [4]: 43% and 42%
- Population Fragmented Nuclei (%) [4]: 14% and 28%
- Population Healthy Nuclei (%) [4]: 46% and 26%
- Population Hoechst High Intensity Objects (%) [4]: 10% and 8%
- Population Membrane Permeable-Phenotype (%) [4]: 0% and 17%
- Population Mitochondria Different-Phenotype (%) [4]: 19% and 8%
- Population Mitotic Cells (%) [4]: 56% and 57%
- Population Normal (%) [4]: 90% and 91%
- Population Pyknosed Nuclei (%) [4]: 39% and 45%
- Population Tubulin-Different-Phenotype (%) [4]: 88% and 85%
- Total Cell Count [4]: 150 and 143
- Population Apoptotic (%) [5]: 48% and 46%
- Population Fragmented Nuclei (%) [5]: 27% and 35%
- Population Healthy Nuclei (%) [5]: 54%
- Population Hoechst High Intensity Objects (%) [5]: 2% and 7%
- Population Membrane Permeable-Phenotype (%) [5]: 1% and 8%
- Population Mitochondria Different-Phenotype (%) [5]: 2% and 8%
- Population Mitotic Cells (%) [5]: 52% and 53%
- Population Normal (%) [5]: 97% and 92%
- Population Pyknosed Nuclei (%) [5]: 18% and 9%
- Population Tubulin-Different-Phenotype (%) [5]: 27% and 73%
- Total Cell Count [5]: 141 and 142
- Population Apoptotic (%) [6]: 61% and 54%
- Population Fragmented Nuclei (%) [6]: 23% and 34%
- Population Healthy Nuclei (%) [6]: 38% and 37%
- Population Hoechst High Intensity Objects (%) [6]: 15% and 10%
- Population Membrane Permeable-Phenotype (%) [6]: 0% and 25%
- Population Mitochondria Different-Phenotype (%) [6]: 24% and 8%
- Population Mitotic Cells (%) [6]: 38% and 45%
- Population Normal (%) [6]: 84% and 89%
- Population Pyknosed Nuclei (%) [6]: 37% and 27%
- Population Tubulin-Different-Phenotype (%) [6]: 92% and 87%
- Total Cell Count [6]: 153 and 141
